Results: ChEMBL document CHEMBL1275484, “Rifampin and rifaximin resistance in clinical isolates of Clostridium difficile” (Antimicrob Agents Chemother, 2008)
In brackets after ≈: the same amount, converted by molar mass.

Tests used:
Assay type in all cases: functional
Clostridioides difficile [1] = assay: Antimicrobial activity against Clostridium difficile isolate 36 by agar dilution method
Outline: (§1)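 MIC by CLSI reference agar dilution for anaerobes, with endpoints read per M11-A7 and C. difficile […] as control. Rifaximin was dissolved in methanol, diluted in 0.1 M phosphate buffer pH 7.4 plus 0.45% SDS, and tested at 0.0009–256 μg/ml. Rifampin was dissolved in methanol, diluted in water, and tested at 0.00001–256 μg/ml.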

Clostridioides difficile [2] = assay: Antimicrobial activity against Clostridium difficile isolate 42 by agar dilution method
Outline: (§2)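 CLSI reference agar dilution method for anaerobes, with endpoints read per guideline M11-A7. Rifaximin was dissolved in methanol, diluted in 0.1 M phosphate buffer (pH 7.4) with 0.45% SDS, and tested at 0.0009–256 μg/ml. Rifampin was dissolved in methanol, diluted in water, and tested at 0.00001–256 μg/ml. C. difficile ATCC […] served as control. Isolates were typed by HindIII REA.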

Clostridioides difficile [3] = assay: Antimicrobial activity against Clostridium difficile isolate 45 by agar dilution method; outline: as §2
Clostridioides difficile [4] = assay: Antimicrobial activity against Clostridium difficile isolate 48 by agar dilution method; outline: as §2
Clostridioides difficile [5] = assay: Antimicrobial activity against Clostridium difficile isolate 49 by agar dilution method; outline: as §2
Clostridioides difficile [6] = assay: Antimicrobial activity against rifaximin-resistant Clostridium difficile isolate 50 expressing RpoB R505K mutant by agar dilution method
Outline: as §1, with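 “MICs were found” for “MIC”, “by the” for “by”, “dilution method” for “dilution”, “with” for “plus”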

Clostridioides difficile [7] = assay: Antimicrobial activity against Clostridium difficile isolate 55 by agar dilution method; outline: as §2
Clostridioides difficile [8] = assay: Antimicrobial activity against Clostridium difficile isolate 57 by agar dilution method; outline: as §2
Clostridioides difficile [9] = assay: Antimicrobial activity against Clostridium difficile isolate 59 by agar dilution method; outline: as §2
Clostridioides difficile [10] = assay: Antimicrobial activity against Clostridium difficile isolate 60 by agar dilution method; outline: as §2
Clostridioides difficile [11] = assay: Antimicrobial activity against rifaximin-resistant Clostridium difficile isolate 64 expressing RpoB H502R mutant by agar dilution method
Outline: as §1, with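 “MICs were found” for “MIC”, “by the” for “by”, “dilution method” for “dilution”, “with” for “plus”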

Clostridioides difficile [12] = assay: Antimicrobial activity against rifaximin-resistant Clostridium difficile isolate 65 expressing RpoB H502N and R505K mutants by agar dilution method
Outline: as §1, with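 “MICs were found” for “MIC”, “by the” for “by”, “dilution method” for “dilution”, “with” for “plus”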

Clostridioides difficile [13] = assay: Antimicrobial activity against Clostridium difficile isolate 71 by agar dilution method
Outline: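 CLSI reference agar dilution for anaerobes, with endpoints read per guideline M11-A7. Rifaximin was dissolved in methanol, diluted in 0.1 M phosphate buffer pH 7.4 with 0.45% SDS, and tested at 0.0009–256 μg/ml. Rifampin was dissolved in methanol, diluted in water, and tested at 0.00001–256 μg/ml. Control strain: C. difficile ATCC […]. Isolates were typed by HindIII REA.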

Clostridioides difficile [14] = assay: Antimicrobial activity against Clostridium difficile isolate 1 by Etest
Outline: (§3)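 Rifampin MIC by Etest strip on brucella blood agar, run per the strip maker's instructions. Isolates were HindIII REA-typed clinical C. difficile.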

Clostridioides difficile [15] = assay: Antimicrobial activity against Clostridium difficile isolate 5 by Etest
Outline: (§4)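 Rifampin Etest strips were run on brucella blood agar following the manufacturer's instructions to give an MIC. Clinical isolates were typed by HindIII REA.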

Clostridioides difficile [16] = assay: Antimicrobial activity against Clostridium difficile isolate 7 by Etest
Outline: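 Rifampin MIC by Etest on brucella blood agar, run per the strip manufacturer's instructions, against clinical isolates typed by HindIII REA.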

Clostridioides difficile [17] = assay: Antimicrobial activity against Clostridium difficile isolate 11 by Etest; outline: as §3
Clostridioides difficile [18] = assay: Antimicrobial activity against Clostridium difficile isolate 13 by Etest; outline: as §3
Clostridioides difficile [19] = assay: Antimicrobial activity against Clostridium difficile isolate 16 by Etest; outline: as §3
Clostridioides difficile [20] = assay: Antimicrobial activity against rifaximin-resistant Clostridium difficile isolate 17 expressing RpoB H502N and I548M mutants by Etest
Outline: (§5)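 Rifampin Etest on clinical C. difficile isolates typed by HindIII REA, run per the strip manufacturer's instructions on brucella blood agar, with the MIC read from the strip.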

Clostridioides difficile [21] = assay: Antimicrobial activity against Clostridium difficile isolate 20 by Etest; outline: as §3
Clostridioides difficile [22] = assay: Antimicrobial activity against rifaximin-resistant Clostridium difficile isolate 21 expressing RpoB H502N and R505K mutants by Etest; outline: as §5
Clostridioides difficile [23] = assay: Antimicrobial activity against rifaximin-resistant Clostridium difficile isolate 22 expressing RpoB H502N and R505K mutants by Etest; outline: as §5
Clostridioides difficile [24] = assay: Antimicrobial activity against rifaximin-resistant Clostridium difficile isolate 24 expressing RpoB H502N and R505K mutants by Etest; outline: as §5
Clostridioides difficile [25] = assay: Antimicrobial activity against rifaximin-resistant Clostridium difficile isolate 26 expressing RpoB R505K mutant by Etest; outline: as §5
Clostridioides difficile [26] = assay: Antimicrobial activity against Clostridium difficile isolate 27 by Etest; outline: as §3
Clostridioides difficile [27] = assay: Antimicrobial activity against Clostridium difficile isolate 28 by Etest; outline: as §3
Clostridioides difficile [28] = assay: Antimicrobial activity against Clostridium difficile isolate 29 by Etest; outline: as §3
Clostridioides difficile [29] = assay: Antimicrobial activity against Clostridium difficile isolate 36 by Etest; outline: as §3
Clostridioides difficile [30] = assay: Antimicrobial activity against Clostridium difficile isolate 37 by Etest; outline: as §3
Clostridioides difficile [31] = assay: Antimicrobial activity against Clostridium difficile isolate 38 by Etest; outline: as §3
Clostridioides difficile [32] = assay: Antimicrobial activity against Clostridium difficile isolate 40 by Etest; outline: as §4
Clostridioides difficile [33] = assay: Antimicrobial activity against Clostridium difficile isolate 42 by Etest; outline: as §4
Clostridioides difficile [34] = assay: Antimicrobial activity against Clostridium difficile isolate 51 by Etest; outline: as §4
Clostridioides difficile [35] = assay: Antimicrobial activity against Clostridium difficile isolate 52 by Etest; outline: as §4
Clostridioides difficile [36] = assay: Antimicrobial activity against Clostridium difficile isolate 57 by Etest; outline: as §4
Clostridioides difficile [37] = assay: Antimicrobial activity against rifaximin-resistant Clostridium difficile isolate 66 expressing RpoB D492N and R505K mutants by Etest; outline: as §5
Clostridioides difficile [38] = assay: Antimicrobial activity against Clostridium difficile isolate 2 by agar dilution method; outline: as §1
Clostridioides difficile [39] = assay: Antimicrobial activity against Clostridium difficile isolate 10 by agar dilution method; outline: as §1
Clostridioides difficile [40] = assay: Antimicrobial activity against Clostridium difficile isolate 14 by agar dilution method; outline: as §1
Clostridioides difficile [41] = assay: Antimicrobial activity against rifaximin-resistant Clostridium difficile isolate 17 expressing RpoB H502N and I548M mutants by agar dilution method
Outline: as §1, with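 “MICs were found” for “MIC”, “by the” for “by”, “dilution method” for “dilution”, “with” for “plus”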

Clostridioides difficile [42] = assay: Antimicrobial activity against rifaximin-resistant Clostridium difficile isolate 18 expressing RpoB R505K mutant by agar dilution method
Outline: as §1, with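 “MICs were found” for “MIC”, “by the” for “by”, “dilution method” for “dilution”, “with” for “plus”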

Clostridioides difficile [43] = assay: Antimicrobial activity against rifaximin-resistant Clostridium difficile isolate 21 expressing RpoB H502N and R505K mutants by agar dilution method
Outline: as §1, with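 “MICs were found” for “MIC”, “by the” for “by”, “dilution method” for “dilution”, “with” for “plus”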

Clostridioides difficile [44] = assay: Antimicrobial activity against rifaximin-resistant Clostridium difficile isolate 22 expressing RpoB H502N and R505K mutants by agar dilution method
Outline: as §1, with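 “MICs were found” for “MIC”, “by the” for “by”, “dilution method” for “dilution”, “with” for “plus”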

Clostridioides difficile [45] = assay: Antimicrobial activity against Clostridium difficile isolate 25 by agar dilution method; outline: as §1
Clostridioides difficile [46] = assay: Antimicrobial activity against Clostridium difficile isolate 33 by agar dilution method; outline: as §1
Clostridioides difficile [47] = assay: Antimicrobial activity against Clostridium difficile isolate 35 by agar dilution method; outline: as §1

`CO[C@H]1/C=C/O[C@@]2(C)Oc3c(C)c(O)c4c(O)c(c(/C=N/N5CCN(C)CC5)c(O)c4c3C2=O)NC(=O)/C(C)=C\C=C\[C@H](C)[C@H](O)[C@@H](C)[C@@H](O)[C@@H](C)[C@H](OC(C)=O)[C@@H]1C` [RIFAMPIN] showed an MIC (Clostridioides difficile [1]) of 0.9 ng/mL (≈ 1.09 nM), an MIC (Clostridioides difficile [2]) of 0.9 ng/mL (≈ 1.09 nM) and an MIC (Clostridioides difficile [3]) of 0.9 ng/mL (≈ 1.09 nM). It also gave an MIC (Clostridioides difficile [4]) of 0.9 ng/mL (≈ 1.09 nM), an MIC (Clostridioides difficile [5]) of 0.9 ng/mL (≈ 1.09 nM) and an MIC (Clostridioides difficile [6]) of 128 µg/mL (≈ 156000 nM). It also gave an MIC (Clostridioides difficile [7]) of 0.9 ng/mL (≈ 1.09 nM), an MIC (Clostridioides difficile [8]) of 0.9 ng/mL (≈ 1.09 nM) and an MIC (Clostridioides difficile [9]) of 0.9 ng/mL (≈ 1.09 nM). The MIC (Clostridioides difficile [10]) was 0.9 ng/mL (≈ 1.09 nM), the MIC (Clostridioides difficile [11]) was greater than 256 µg/mL and the MIC (Clostridioides difficile [12]) was greater than 256 µg/mL. For the same compound, the MIC (Clostridioides difficile [13]) was 0.06 ng/mL (≈ 0.0729 nM), the MIC (Clostridioides difficile [14]) was less than 2 ng/mL and the MIC (Clostridioides difficile [15]) was less than 2 ng/mL. The MIC (Clostridioides difficile [16]) was less than 2 ng/mL, the MIC (Clostridioides difficile [17]) was less than 2 ng/mL and the MIC (Clostridioides difficile [18]) was less than 2 ng/mL. The MIC (Clostridioides difficile [19]) was less than 2 ng/mL, the MIC (Clostridioides difficile [20]) was greater than 32 µg/mL and the MIC (Clostridioides difficile [21]) was less than 2 ng/mL. For the same compound, the MIC (Clostridioides difficile [22]) was greater than 32 µg/mL, the MIC (Clostridioides difficile [23]) was greater than 32 µg/mL and the MIC (Clostridioides difficile [24]) was greater than 32 µg/mL. The MIC (Clostridioides difficile [25]) was greater than 32 µg/mL, the MIC (Clostridioides difficile [26]) was less than 2 ng/mL and the MIC (Clostridioides difficile [27]) was less than 2 ng/mL. The MIC (Clostridioides difficile [28]) was less than 2 ng/mL, the MIC (Clostridioides difficile [29]) was less than 2 ng/mL and the MIC (Clostridioides difficile [30]) was less than 2 ng/mL. It also gave an MIC (Clostridioides difficile [31]) of less than 2 ng/mL, an MIC (Clostridioides difficile [32]) of less than 2 ng/mL and an MIC (Clostridioides difficile [33]) of less than 2 ng/mL. It also gave an MIC (Clostridioides difficile [34]) of less than 2 ng/mL, an MIC (Clostridioides difficile [35]) of less than 2 ng/mL and an MIC (Clostridioides difficile [36]) of less than 2 ng/mL. The MIC (Clostridioides difficile [37]) was greater than 32 µg/mL, the MIC (Clostridioides difficile [38]) was 0.06 ng/mL (≈ 0.0729 nM) and the MIC (Clostridioides difficile [39]) was 0.06 ng/mL (≈ 0.0729 nM). It also gave an MIC (Clostridioides difficile [40]) of 0.9 ng/mL (≈ 1.09 nM), an MIC (Clostridioides difficile [41]) greater than 256 µg/mL and an MIC (Clostridioides difficile [42]) of 128 µg/mL (≈ 156000 nM). For the same compound, the MIC (Clostridioides difficile [43]) was greater than 256 µg/mL, the MIC (Clostridioides difficile [44]) was greater than 256 µg/mL and the MIC (Clostridioides difficile [45]) was 0.9 ng/mL (≈ 1.09 nM). For the same compound, the MIC (Clostridioides difficile [46]) was 0.9 ng/mL (≈ 1.09 nM) and the MIC (Clostridioides difficile [47]) was 0.9 ng/mL (≈ 1.09 nM).
